Data from the RNAGym collection of RNA variant scans (doi:10.1126/science.aae0568).
This sample holds only a part of the variants without activity.

B1: tRNA (parent)
chain: GUUCCGUUGGCGUAAUGGUAACGCGUCUCCCUCCUAAGGAGAAGACUGCGGGUUCGAGUCCCGUACGGAACG

Variants of: B1
Experiment: yeast fitness relative to wild type (ratio to wild type); higher = fitter; tRNA-Arg(CCU), competitive growth, 37 C, YPD
Summary of the method: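 Genotype frequency changes were the basis for Darwinian fitness relative to wild type. The frequencies came from 100-nucleotide paired-end sequencing of gene amplicons from the start population and each end population of pooled yeast strains with tRNA-Arg(CCU) gene variants at the native locus. Competition ran in YPD at 37°C for 24 hours in six replicates, genotypes needed ≥ 100 starting reads, and estimates < 0.5 were set to 0.5.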

Point of comparison: U19A C22U A37C G38C, yeast fitness 0.516. Against it:
- G18C C22A — higher, 0.582
- U19A C27A C31A G52A G58C A70G — lower, ≤ 0.5
- G18C G23C G48A — lower, ≤ 0.5
- U19C C27A A43G — higher, 0.606
- U19C C31U C34U A57C — lower, ≤ 0.5
- G18C C29U A70C — lower, ≤ 0.5
- G18C C27U G38A G39C U64C — lower, ≤ 0.5
- U19C C29G C61U C66A — lower, ≤ 0.5
- G18C G44A C62G — lower, ≤ 0.5
- G18C C33A A36C G51C — lower, ≤ 0.5
- U19C C31U G56A G68C — lower, ≤ 0.5
- U19A C22G G23C C30G C34A — higher, 0.519
- G18C A40C C49G — lower, ≤ 0.5
- G18U U26A C49U G50C — lower, ≤ 0.5
- G18C C31G A42G G67A — lower, ≤ 0.5
- U19C A20C C24A — lower, ≤ 0.5
- G18C C60U G67A — lower, ≤ 0.5
- U19C A20C G50C U64C — lower, ≤ 0.5
- U19A A21U — higher, 0.854
- U19A A37C C49G — lower, 0.501
- U19A C24A C31G G68C — lower, ≤ 0.5
- U19C A20U C27G G52C — lower, ≤ 0.5
- G18C A21G G23A A43C — lower, ≤ 0.5
- U19A A21G A43C G51C — lower, ≤ 0.5
- G18C A21C C27U A37U — lower, ≤ 0.5
- G18C C22A U32C A45C C46U A65C — lower, ≤ 0.5
- U19A A37C — higher, 0.778
- U19A A37U — higher, 0.747
- G18C U26C U28A A65U — lower, ≤ 0.5
- U19C A37G C49U — higher, 0.566
- G18C G25C C33U C61U — lower, ≤ 0.5
- G18A U19A A70U — higher, 0.657
- U19C C29G A40C — lower, ≤ 0.5
- G18U C30U C49G — lower, ≤ 0.5
- G18C C33G C49A C55U — higher, 0.517
- G18C A37C C49G A70G — lower, ≤ 0.5
- U19A U28A U53G — lower, ≤ 0.5
- G18C G25C U28G A42G U47C C49U A57U — lower, ≤ 0.5
- G18A U28C — higher, 0.739
- U19C C22A C55G C62U — lower, ≤ 0.5
- G18C C30G C46U G48A U54G — lower, ≤ 0.5
- U19C C22U G25C C27G A40C — higher, 0.587
- U19C A21G C22U — higher, 0.552
- G18C U59A — higher, 0.631
- U19A G52C — higher, 0.656
- U19A C24G C27U C30A U64A A70C — lower, ≤ 0.5
- G18C G48A C55A — lower, ≤ 0.5
- U19C A45U — higher, 0.923
- U19A A43U — higher, 1
- U19C A20G G58A — higher, 0.709
- U19A C27U A57G — higher, 0.725
- U19C C22U U32G C34U A40G A57U A70U — lower, ≤ 0.5
- G18C G39C G50A — lower, ≤ 0.5
- U19C A20C A65U — higher, 0.55
- G18C A20G C55U G67C — lower, ≤ 0.5
- G18U U32C A45G A57G — lower, ≤ 0.5
- U19A G58A A69U — higher, 1.2
- G18A U59C A69G — lower, ≤ 0.5
- U19A U26C C49G C66G — lower, ≤ 0.5
- G18C C33A U54A C62A — higher, 0.577
- U19A G48A — higher, 1.05
- U19C A45C G48C — higher, 0.57
- U19A A40G C55G — lower, ≤ 0.5
- U19C A20U C61G C66U A69U — lower, ≤ 0.5
- U19A U26C C30A G67U — lower, ≤ 0.5
- U19A C60G A70C — lower, 0.502
- G18A U47A — higher, 0.824
- U19A G41A A42G G58U G63C — lower, ≤ 0.5
- G18C C29U — higher, 0.546
- U19C C27U C55G — higher, 0.544
- U19A C49G U59C C60G C62G — lower, ≤ 0.5
- G18C C30U C31G G50A — lower, ≤ 0.5
- G18C U19G C27U A43U A65U — lower, ≤ 0.5
- U19C A20C C31G G67A — lower, ≤ 0.5
- U19A C24G G25A C46G G52A A65C — lower, ≤ 0.5
- U19A C22G A70U — lower, 0.509
- U19A G67U — higher, 0.974
- U19A G67C — higher, 0.74
- G18C C55U — higher, 0.532
- G18C C55G — higher, 0.585
- G18C G23A C24U C61U — lower, ≤ 0.5
- U19A C24U G38A U54C C55U C66A — lower, ≤ 0.5
- U19A A42G G67U — higher, 0.585
- U19C C24U A70C — higher, 0.755
- U19C C24U A70U — higher, 0.849
- U19A C24U G38A U54C C62U C66A — lower, ≤ 0.5
- G18C C34G G39C — lower, ≤ 0.5
- G18A U35C U47C G50C — lower, ≤ 0.5
- U19A A20G G56A — higher, 0.956
- G18C C24G U35C G50C C55G — lower, ≤ 0.5
- G18C A36U C55U U59A — lower, ≤ 0.5
- U19A A42U C46G — higher, 0.988
- G18C U19A A36U — lower, ≤ 0.5
- U19A C30A A45U G50C — higher, 0.62
- G18C C24G A36C G38C U54C G58C — lower, ≤ 0.5
- G18C C62G C66A — lower, ≤ 0.5
- U19A C46U A57C A70C — lower, ≤ 0.5
- U19A U35A A36U C55G G56C — lower, ≤ 0.5
- U19A C30G A43C U47C U54C — lower, ≤ 0.5
- U19C C22G — higher, 0.978
- G18C C46U C61G — lower, ≤ 0.5
- G18C A36C — lower, ≤ 0.5
- U19A C31G A70U — higher, 0.919
- G18A U32G A69G — lower, ≤ 0.5
- U19A C22U A40U G51C C66U A70G — lower, ≤ 0.5
- G18C C24G C46A — lower, ≤ 0.5
- G18C C24G C46G — lower, ≤ 0.5
- U19A C22U U32C C60G — lower, ≤ 0.5
- U19C C31A G50U C62G — lower, ≤ 0.5
- G18A U19A C27U — higher, 0.707
- U19C A21U A40U — higher, 0.641
- G18C C66U — higher, 0.59
- U19A C27A C31A A57C — higher, 0.799
- G18C A45C G52A A65C — lower, ≤ 0.5
- G18C C49U C62U — lower, ≤ 0.5
- U19C A20C A21U — lower, ≤ 0.5
- U19A C24G G38A G58C C60U C62U C66U — lower, ≤ 0.5
- U19C C29U A43G — higher, 0.677
- G18C U19G A20G C33A U35C C66A — lower, ≤ 0.5
- G18C G25C — higher, 0.677
- U19C C31G A65U — higher, 0.596
- U19A C24U A69U — higher, 0.746
- G18U G39A — higher, 0.594
- U19C A43U C62A — higher, 0.628
- G18C G63A — higher, 0.535
- G18C U47A A70U — lower, ≤ 0.5
- U19C A21U C22A C49U — higher, 0.536
- G18C A37U A40U U64C G67A — lower, ≤ 0.5
- G18C C29U C30U G67A — lower, ≤ 0.5
- G18C A43C — higher, 0.719
- U19C C24G A37U U47A C66A — lower, ≤ 0.5
- G18C G41C A43C C55U — lower, ≤ 0.5
- U19C A36U A70U — lower, ≤ 0.5
- U19A C24G C61U — lower, ≤ 0.5
- U19A C27U C55U — higher, 0.572
- U19A U26A — higher, 0.907
- U19A U26C — higher, 0.834
- G18C G51C C61G A70C — lower, ≤ 0.5
- G18C U35A A45C G48A — lower, ≤ 0.5
- G18C U47A — higher, 0.553
- U19A A21C G25C C31G C33U G67A — lower, ≤ 0.5
- U19A C22G — higher, 0.919
- U19C A20C C31G A65C — lower, ≤ 0.5
- U19C C27G U47A — lower, ≤ 0.5
- G18A U64C — higher, 0.66
- U19C C29G G44C — lower, 0.505
- U19A C55U — higher, 0.694
- U19A C30G G39C U53C C55A — lower, ≤ 0.5
- U19A G25C C33A A37G G68A — lower, ≤ 0.5
- U19A C27G A65U — lower, ≤ 0.5
- U19C A20U A42C A65C A69U — lower, ≤ 0.5
- U19C C24G A37U U47A A65G C66U — lower, ≤ 0.5
- U19C A20C C33U U35A C49A A69U — lower, ≤ 0.5
- U19C C27A U54G — lower, ≤ 0.5
- G18C A21G G67A — lower, ≤ 0.5
- U19C A37C A45C C46A — higher, 0.897
- G18C U19G A45C G67A — lower, ≤ 0.5
- G18C A20G C29A C49U A69U — lower, ≤ 0.5
- G18C U19C A21G C61U — lower, ≤ 0.5
- U19A G41C A70U — lower, ≤ 0.5
- U19C A20C C33U U35A G58A — lower, ≤ 0.5
- G18C A42C A43C C66G — lower, ≤ 0.5
- U19A U53A — higher, 0.553
- G18C U28G A36C G38C — lower, ≤ 0.5
- G18C C27G G48A C66G G67A — lower, ≤ 0.5
- G18C U28C — higher, 0.663
